System: M2 anti-FLAG antibody
Assay: Prot-MaP on-chip limit of detection
Format: binding, mouse
Conditions: for fluorescence signal relative to WT: quantified fluorescence medians across M2 concentrations, Fig. 2B
Summary of the method: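 Run at 25°C: M2 at 1, 3.2, 10, 32, 100nM (45 min each), each followed by wash and 35nM Alexa555 anti-mouse secondary (37 min). Zero-primary secondary gives baseline. Per-variant cluster medians used; threshold 3σ above negative-set mean; LoD by inter/extrapolation.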

Sequence | fluorescence signal relative to WT | fold lower LoD than WT (LoD of WT FLAG (DYKDDDDK) relative to variant) [fold]
DYKDDDDKGDYKDHD [2xFLAG, reference compound] | much higher signal than WT | 
DYKDEDLL [superFLAG] | much higher signal than WT | 7.9

Source: paper PMC7001660 (Molecular cell, 2019)
